Calls of active or inactive are those of the source. The calls are words filed in the database; no cut-off is given here.
How the values were obtained:
[1] = biological target: T1, Glucagon-like peptide 1 receptor (Homo sapiens, UniProt P43220); experiment: Agonist activity at human GLP1 assessed as stimulation of cAMP; assay type: functional
Summary of the method: (§1)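 cAMP production was measured in a membrane-based assay at the human GLP-1 receptor. Potency is reported as EC50 and efficacy as Emax (%).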

[2] = biological target: T1, Glucagon-like peptide 1 receptor; experiment: Agonist activity at human GLP1 assessed as stimulation of cAMP relative to cAMP; assay type: functional; summary of the method: as §1
[3] = biological target: T1, Glucagon-like peptide 1 receptor; experiment: Effect on augmentation of [125]GLP1 binding to human GLP1; conditions: read-out: IC50 (the source's name)
Summary of the method: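 Test agents were incubated with human GLP-1 receptor and GLP-1, and the rise in GLP-1 binding was followed across agent concentrations. IC50 is the agent concentration giving 50% of its maximal augmentation of GLP-1 binding.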

Pancreas = experiment: Effect on release of insulin in perfused rat pancreas; assay type: functional, tissue-based
Mus musculus = species on record: Mus musculus; experiment: Effect on release of insulin in mouse islets; assay type: functional

T1 sequence (P43220 whole entry): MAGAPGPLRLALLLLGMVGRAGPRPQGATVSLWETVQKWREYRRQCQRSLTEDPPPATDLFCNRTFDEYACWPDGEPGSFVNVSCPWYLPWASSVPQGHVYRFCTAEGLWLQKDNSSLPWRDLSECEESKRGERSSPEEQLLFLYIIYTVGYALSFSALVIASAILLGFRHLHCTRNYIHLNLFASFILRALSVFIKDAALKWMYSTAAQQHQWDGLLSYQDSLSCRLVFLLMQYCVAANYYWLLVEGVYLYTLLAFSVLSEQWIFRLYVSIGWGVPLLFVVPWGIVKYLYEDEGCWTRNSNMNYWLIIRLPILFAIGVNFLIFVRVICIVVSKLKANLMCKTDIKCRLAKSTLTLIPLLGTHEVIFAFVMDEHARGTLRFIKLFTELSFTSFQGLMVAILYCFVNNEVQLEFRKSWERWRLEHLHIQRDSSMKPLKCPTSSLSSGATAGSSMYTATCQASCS

## COC(=O)CCNS(=O)(=O)c1ccc(CS(=O)(=O)c2nc3cc(Cl)c(Cl)cc3nc2C(C)C)cc1
[1]
  EC50: 4.9 µM
[2]
  Emax: 65%

## CCCc1nc2cc(Cl)c(Cl)cc2nc1S(C)(=O)=O
[1]
  EC50: 1.2 µM
[3]
  EC50: 0.404 µM
[2]
  Emax: 68%

## COC(=O)c1cc2cc(Cl)c(Cl)cc2nc1S(C)(=O)=O
[1]
  Activity: inactive

## CS(=O)(=O)c1nc2cc(Cl)c(Cl)cc2nc1NC1CCCc2ccccc21 (stereo unspecified)
[1]
  EC50: 0.433 µM
[2]
  Emax: 69%

## O=S1(=O)CCCc2nc3cc(Cl)c(Cl)cc3nc21
[1]
  Activity: inactive

## CS(=O)(=O)c1nc2cc(Cl)c(Cl)cc2nc1N1CCC(=O)N1
[1]
  EC50: 14 µM
[2]
  Emax: 38%

## CCNc1nc2cc(Cl)c(Cl)cc2nc1S(C)(=O)=O
[1]
  EC50: 0.725 µM
[3]
  EC50: 0.109 µM
[2]
  Emax: 46%

## Nc1nc2cc(Cl)c(Cl)cc2nc1C(F)(F)F
[2]
  Emax: < 2%

## CON(C)c1nc2cc(Cl)c(Cl)cc2nc1S(C)(=O)=O
[1]
  EC50: 2.6 µM
[2]
  Emax: 52%

## CCC(C)Nc1nc2cc(Cl)c(Cl)cc2nc1S(C)(=O)=O (stereo unspecified)
[1]
  EC50: 0.175 µM
[2]
  Emax: 94%

## CC(C)(C)Nc1nc2c(Cl)cc(C(F)(F)F)cc2nc1S(C)(=O)=O
[1]
  EC50: 2.2 µM
[2]
  Emax: 42%

## CC(C)Nc1nc2cc(Cl)c([N+](=O)[O-])c(C(F)(F)F)c2nc1S(C)(=O)=O
[1]
  EC50: 5 µM
[2]
  Emax: 31%

## CC(C)N(C)c1nc2cc(Cl)c(Cl)cc2nc1S(C)(=O)=O
[1]
  EC50: 1.8 µM
[3]
  EC50: 0.46 µM
[2]
  Emax: 75%

## CC(C)c1nc2cc(Cl)c(Cl)cc2nc1S(C)(=O)=O
[1]
  EC50: 5 µM
[3]
  EC50: 0.253 µM
[2]
  Emax: 35%

## CC(C)Sc1nc2cc(Cl)c(Cl)cc2nc1S(C)(=O)=O
[2]
  Emax: 46%

## CC(=O)NNc1nc2cc(Cl)c(Cl)cc2nc1S(C)(=O)=O
[1]
  EC50: 14 µM
[2]
  Emax: 32%

## CCOP(=O)(OCC)c1nc2cc(Cl)c(Cl)cc2nc1C(F)(F)F
[2]
  Emax: < 2%

## CC(C)n1c(S(C)(=O)=O)nc2cc(Cl)c(Cl)cc21
[1]
  Activity: inactive

## CS(=O)(=O)c1nc2cc(Cl)c(Cl)cc2nc1NC1CCS(=O)(=O)C1 (stereo unspecified)
[1]
  EC50: 1.4 µM
[2]
  Emax: 43%

## CC(=O)NCCNc1nc2cc(Cl)c(Cl)cc2nc1S(C)(=O)=O
[1]
  EC50: 7.1 µM
[2]
  Emax: 22%

## CCCc1nc2cc(C)c(C)cc2nc1S(C)(=O)=O
[2]
  Emax: < 2%

## CC(C)c1nc2cc(Cl)c(Cl)cc2nc1S(=O)(=O)Cc1ccc(S(=O)(=O)CC2CC2)cc1
[1]
  EC50: 3.3 µM
[2]
  Emax: 64%

## CCC(C)Nc1nc2cc(Cl)c([N+](=O)[O-])cc2nc1S(C)(=O)=O (stereo unspecified)
[1]
  EC50: 4.3 µM
[2]
  Emax: 44%

## CC(C)(C)Nc1nc2cc(Cl)c(Cl)cc2nc1S(C)(=O)=O
Pancreas
  Activity: Active
[1]
  EC50: 0.155 µM
[2]
  Emax: 85%
Mus musculus
  Activity: Active

## Cc1nnc([S+]([O-])c2nc3cc(Cl)c(Cl)cc3nc2C(C)C)s1 (stereo unspecified)
[1]
  EC50: 5.1 µM
[2]
  Emax: 19%

## CCCc1nc2cc(OC)c(OC)cc2nc1S(C)(=O)=O
[2]
  Emax: < 2%

## CC(C)Nc1nc2cc(Cl)c(Cl)cc2nc1S(C)(=O)=O
[1]
  EC50: 0.214 µM
[3]
  EC50: 0.107 µM
[2]
  Emax: 82%

## CS(=O)(=O)c1nc2cc(Cl)c(Cl)cc2nc1C(F)(F)F
[1]
  EC50: 2.6 µM
[3]
  EC50: 0.091 µM
[2]
  Emax: 40%

## CCOC(=O)c1nc2cc(Cl)c(Cl)cc2nc1C(F)(F)F
[2]
  Emax: < 2%

## Cc1nnc(S(=O)(=O)c2nc3cc(Cl)c(Cl)cc3nc2C(C)C)s1
[1]
  EC50: 1 µM
[2]
  Emax: 47%

## CS(=O)(=O)c1nc2cc(Cl)c(Cl)cc2nc1N
[1]
  EC50: 6.3 µM
[2]
  Emax: 24%

## CC(C)c1nc2cc(Cl)c(Cl)cc2nc1S(=O)(=O)Cc1ccc(S(C)(=O)=O)cc1
[1]
  EC50: 1.2 µM
[3]
  EC50: 0.459 µM
[2]
  Emax: 63%

## CC(C)C(=O)c1nc2cc(Cl)c(Cl)cc2nc1C(C)C
[3]
  EC50: > 10 µM
[2]
  Emax: < 2%

## N#Cc1nc2cc(Cl)c(Cl)cc2nc1C(F)(F)F
[2]
  Emax: < 2%

## CC(C)Nc1nc2c([N+](=O)[O-])c(Cl)c(Cl)cc2nc1S(C)(=O)=O
[1]
  EC50: 1.5 µM
[2]
  Emax: 38%

## CC(C)c1nc2cc(Cl)c(Cl)cc2nc1S(=O)(=O)CCC1OCCO1
[1]
  EC50: 3 µM
[3]
  EC50: 0.551 µM
[2]
  Emax: 71%

## CS(=O)(=O)c1nc2cc(Cl)c(Cl)cc2nc1N1CCCC1
[1]
  EC50: 2.2 µM
[2]
  Emax: 72%

## CN(C)c1nc2cc(Cl)c(Cl)cc2nc1S(C)(=O)=O
[1]
  EC50: 2.2 µM
[3]
  EC50: 0.53 µM
[2]
  Emax: 47%

## CC(C)c1nc2cc(Cl)c(Cl)cc2nc1[S+](C)[O-] (stereo unspecified)
[1]
  EC50: 30 µM
[3]
  EC50: 1.1 µM
[2]
  Emax: 29%

## CCOC(=O)c1nc2cc(Cl)c(Cl)cc2nc1S(C)(=O)=O
[1]
  EC50: > 10 µM
[3]
  EC50: 3.1 µM
[2]
  Emax: 24%

## CCN(CC)C(=O)c1nc2cc(Cl)c(Cl)cc2nc1C(C)C
[3]
  EC50: > 10 µM
[2]
  Emax: < 2%

## CC(C)c1nc2cc(Cl)c(Cl)cc2nc1O
[2]
  Emax: < 2%

Reference: ChEMBL document CHEMBL1140467, “Small molecule ago-allosteric modulators of the human glucagon-like peptide-1 (hGLP-1) receptor” (Bioorg Med Chem Lett, 2007)
